System: Acinetobacter baumannii
Experiment: Synergistic antibacterial activity against Acinetobacter baumannii PR476 producing OXA-24/40 assessed as cefepime MIC at 8 ug/ml by broth microdilution method
Format: functional
Conditions: dose 8 µg/ml

| Compound | MIC |
| --- | --- |
| O=C(NNC(=O)[C@@H]1CC[C@@H]2CN1C(=O)N2OS(=O)(=O)O)[C@@H]1CCCNC1 [ZIDEBACTAM] | 2 µg/mL |

System: Klebsiella pneumoniae
Experiment: Synergistic antibacterial activity against Klebsiella pneumoniae 11978 producing OXA-48 assessed as cefepime MIC at 8 ug/ml by broth microdilution method
Format: functional
Conditions: dose 8 µg/ml
Procedure, shortened: (§1)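 Broth microdilution per CLSI guidelines, using custom frozen panels. […] Each partner drug was also tested alone. MICs were run in triplicate and the modal value is reported.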

| Compound | MIC |
| --- | --- |
| O=C(NNC(=O)[C@@H]1CC[C@@H]2CN1C(=O)N2OS(=O)(=O)O)[C@@H]1CCCNC1 [ZIDEBACTAM] | ≤ 0.12 µg/mL |

System: Acinetobacter baumannii
Experiment: Synergistic antibacterial activity against ADC deleted Acinetobacter baumannii transfected with pWH1266 producing OXA-24/40 assessed as cefepime MIC at 8 ug/ml by broth microdilution method
Format: functional
Conditions: dose 8 µg/ml

| Compound | MIC |
| --- | --- |
| O=C(NNC(=O)[C@@H]1CC[C@@H]2CN1C(=O)N2OS(=O)(=O)O)[C@@H]1CCCNC1 [ZIDEBACTAM] | 16 µg/mL |

System: Acinetobacter baumannii
Experiment: Synergistic antibacterial activity against ADC deleted Acinetobacter baumannii transfected with pWH1266 OXA-23 assessed as cefepime MIC at 4 ug/ml by broth microdilution method
Format: functional
Conditions: dose 4 µg/ml

| Compound | MIC |
| --- | --- |
| O=C(NNC(=O)[C@@H]1CC[C@@H]2CN1C(=O)N2OS(=O)(=O)O)[C@@H]1CCCNC1 [ZIDEBACTAM] | 16 µg/mL |

System: Klebsiella pneumoniae
Experiment: Synergistic antibacterial activity against Klebsiella pneumoniae 977/1916 producing KPC-3 assessed as meropenem MIC at 8 ug/ml by broth microdilution method
Format: functional
Conditions: dose 8 µg/ml

| Compound | MIC |
| --- | --- |
| O=C(NNC(=O)[C@@H]1CC[C@@H]2CN1C(=O)N2OS(=O)(=O)O)[C@@H]1CCCNC1 [ZIDEBACTAM] | ≤ 0.12 µg/mL |

System: Acinetobacter baumannii
Experiment: Synergistic antibacterial activity against Acinetobacter baumannii PR448 producing OXA-23 assessed as meropenem MIC at 8 ug/ml by broth microdilution method
Format: functional
Conditions: dose 8 µg/ml

| Compound | MIC |
| --- | --- |
| O=C(NNC(=O)[C@@H]1CC[C@@H]2CN1C(=O)N2OS(=O)(=O)O)[C@@H]1CCCNC1 [ZIDEBACTAM] | > 16 µg/mL |

System: Klebsiella pneumoniae
Experiment: Synergistic antibacterial activity against Klebsiella pneumoniae 977/1916 producing KPC-3 assessed as cefepime MIC at 8 ug/ml by broth microdilution method
Format: functional
Conditions: dose 8 µg/ml

| Compound | MIC |
| --- | --- |
| O=C(NNC(=O)[C@@H]1CC[C@@H]2CN1C(=O)N2OS(=O)(=O)O)[C@@H]1CCCNC1 [ZIDEBACTAM] | ≤ 0.12 µg/mL |

System: Klebsiella pneumoniae
Experiment: Synergistic antibacterial activity against Klebsiella pneumoniae 972/1910 producing KPC-3 assessed as cefepime MIC at 4 ug/ml by broth microdilution method
Format: functional
Conditions: dose 4 µg/ml

| Compound | MIC |
| --- | --- |
| O=C(NNC(=O)[C@@H]1CC[C@@H]2CN1C(=O)N2OS(=O)(=O)O)[C@@H]1CCCNC1 [ZIDEBACTAM] | ≤ 0.12 µg/mL |

System: Klebsiella pneumoniae
Experiment: Synergistic antibacterial activity against Klebsiella pneumoniae jefferson 1773 producing OXA-181 assessed as cefepime MIC at 8 ug/ml by broth microdilution method
Format: functional
Conditions: dose 8 µg/ml

| Compound | MIC |
| --- | --- |
| O=C(NNC(=O)[C@@H]1CC[C@@H]2CN1C(=O)N2OS(=O)(=O)O)[C@@H]1CCCNC1 [ZIDEBACTAM] | ≤ 0.12 µg/mL |

System: Klebsiella pneumoniae
Experiment: Synergistic antibacterial activity against Klebsiella pneumoniae CAV 1636 producing OXA-181 assessed as cefepime MIC at 8 ug/ml by broth microdilution method
Format: functional
Conditions: dose 8 µg/ml

| Compound | MIC |
| --- | --- |
| O=C(NNC(=O)[C@@H]1CC[C@@H]2CN1C(=O)N2OS(=O)(=O)O)[C@@H]1CCCNC1 [ZIDEBACTAM] | ≤ 0.12 µg/mL |

System: Bacteria
Experiment: Inhibition of bacteria ADC-7 assessed as Koff rate using nitrocefin as substrate incubated for 30 mins
Conditions: not given

| Compound | K |
| --- | --- |
| O=C(NNC(=O)[C@@H]1CC[C@@H]2CN1C(=O)N2OS(=O)(=O)O)[C@@H]1CCCNC1 [ZIDEBACTAM] | 1.1 10^-3/s |

System: Escherichia coli
Experiment: Synergistic antibacterial activity against Escherichia coli DH10B transfected with pBR322-catI-KPC-2 assessed as cefepime MIC at 4 ug/ml by broth microdilution method
Format: functional
Conditions: dose 4 µg/ml
Procedure, shortened: as §1

| Compound | MIC |
| --- | --- |
| O=C(NNC(=O)[C@@H]1CC[C@@H]2CN1C(=O)N2OS(=O)(=O)O)[C@@H]1CCCNC1 [ZIDEBACTAM] | ≤ 0.12 µg/mL |

System: Pseudomonas aeruginosa
Experiment: Synergistic antibacterial activity against Pseudomonas aeruginosa 795 assessed as cefepime MIC at 4 ug/ml by broth microdilution method
Format: functional
Conditions: dose 4 µg/ml

| Compound | MIC |
| --- | --- |
| O=C(NNC(=O)[C@@H]1CC[C@@H]2CN1C(=O)N2OS(=O)(=O)O)[C@@H]1CCCNC1 [ZIDEBACTAM] | 16 µg/mL |

System: Acinetobacter baumannii
Experiment: Synergistic antibacterial activity against Acinetobacter baumannii PR359 producing OXA-23 assessed as meropenem MIC at 8 ug/ml by broth microdilution method
Format: functional
Conditions: dose 8 µg/ml
Procedure, shortened: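 Broth microdilution per CLSI guidelines in frozen panels. Test compound held at fixed 8 mg/L while the partner β-lactam concentration was increased. Run in triplicate; modal MIC reported.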

| Compound | MIC |
| --- | --- |
| O=C(NNC(=O)[C@@H]1CC[C@@H]2CN1C(=O)N2OS(=O)(=O)O)[C@@H]1CCCNC1 [ZIDEBACTAM] | > 16 µg/mL |

System: Klebsiella pneumoniae
Experiment: Synergistic antibacterial activity against Klebsiella pneumoniae 1354/2241 producing KPC-3 assessed as cefepime MIC at 8 ug/ml by broth microdilution method
Format: functional
Conditions: dose 8 µg/ml
Procedure, shortened: as §1

| Compound | MIC |
| --- | --- |
| O=C(NNC(=O)[C@@H]1CC[C@@H]2CN1C(=O)N2OS(=O)(=O)O)[C@@H]1CCCNC1 [ZIDEBACTAM] | ≤ 0.12 µg/mL |

System: Pseudomonas aeruginosa
Experiment: Synergistic antibacterial activity against Pseudomonas aeruginosa 839 assessed as cefepime MIC at 4 ug/ml by broth microdilution method
Format: functional
Conditions: dose 4 µg/ml

| Compound | MIC |
| --- | --- |
| O=C(NNC(=O)[C@@H]1CC[C@@H]2CN1C(=O)N2OS(=O)(=O)O)[C@@H]1CCCNC1 [ZIDEBACTAM] | 2 µg/mL |

System: Escherichia coli
Experiment: Synergistic antibacterial activity against Escherichia coli DH10B transfected with pBC SK (-) OXA-48 assessed as meropenem MIC at 8 ug/ml by broth microdilution method
Format: functional
Conditions: dose 8 µg/ml
Procedure, shortened: as §1

| Compound | MIC |
| --- | --- |
| O=C(NNC(=O)[C@@H]1CC[C@@H]2CN1C(=O)N2OS(=O)(=O)O)[C@@H]1CCCNC1 [ZIDEBACTAM] | ≤ 0.12 µg/mL |

System: Escherichia coli
Experiment: Synergistic antibacterial activity against Escherichia coli DH10B transfected with pBC SK (-) KPC-3 assessed as meropenem MIC at 4 ug/ml by broth microdilution method
Format: functional
Conditions: dose 4 µg/ml

| Compound | MIC |
| --- | --- |
| O=C(NNC(=O)[C@@H]1CC[C@@H]2CN1C(=O)N2OS(=O)(=O)O)[C@@H]1CCCNC1 [ZIDEBACTAM] | ≤ 0.12 µg/mL |
